{"data": "Measured values pooled from the literature", "CSF1R": "Macrophage colony-stimulating factor 1 receptor (CSF1R, Homo sapiens, UniProt P07333)", "CSF1R autoinhibited": "Macrophage colony-stimulating factor 1 receptor, autoinhibited (CSF1R, Homo sapiens, UniProt P07333)", "note": "Protocols differ between the studies behind these lines."}
{"SMILES": "Cc1ccc(NC(=O)c2ccc(CN3CCN(C)CC3)cc2)cc1Nc1nccc(-c2cncc(-c3oncc3C)c2)n1", "target": "CSF1R", "test": "enzyme activity, inhibitor", "setting": "0.5 µM", "measurement": "remaining activity", "value": "≤ 50%"}
{"SMILES": "Cc1ccc(NC(=O)c2ccc(C)c(C(F)(F)F)c2)cc1C#Cc1nn(C2CCC(O)CC2)c2ncnc(N)c12 (centres unmarked)", "target": "CSF1R", "test": "cell-free assay", "setting": "10 µM", "measurement": "remaining signal", "value": "4%"}
{"SMILES": "COc1cc2ncnc(Nc3ccc(Oc4ccccc4)cc3C)c2cc1OC", "target": "CSF1R", "test": "enzyme activity, inhibitor", "setting": "1 µM", "measurement": "inhibition", "value": "24%"}
{"SMILES": "O=C1CCc2cc(Nc3cc(OC4CCOCC4)c([N+](=O)[O-])cc3Cl)ccc2N1", "target": "CSF1R autoinhibited", "test": "cell-free assay, competition with immobilised ligand", "setting": "1 µM", "measurement": "remaining binding", "value": "95%"}
{"SMILES": "N#CCCc1ccc2c(c1)-c1[nH]c3ccc([N+](=O)[O-])cc3c1CC(=O)N2", "target": "CSF1R", "test": "cell-free assay", "setting": "0.5 µM", "measurement": "remaining signal", "value": "43.4%"}
{"SMILES": "O=C(Nc1cnn(-c2csc(C(=O)NC3COC3)c2)c1)Nc1c(F)cccc1Cl", "target": "CSF1R", "test": "enzyme activity, inhibitor", "setting": "5 µM", "measurement": "remaining activity", "value": "98.9%"}
{"SMILES": "c1ccc(-c2n[nH]c3c2oc2ccccc23)cc1", "target": "CSF1R", "test": "cell-free assay", "setting": "0.5 µM", "measurement": "remaining signal", "value": "78.1%"}
{"SMILES": "Cc1ccc(C(=O)NCc2ccsc2)cc1C#Cc1cn(C(C)C)c2ncnc(N)c12", "target": "CSF1R", "test": "enzyme activity, inhibitor", "setting": "1 µM", "measurement": "activity vs control", "value": "8%"}
{"SMILES": "CCN(CC)CCNC(=O)c1c(C)[nH]c(/C=C2\\C(=O)Nc3ccc(F)cc32)c1C", "target": "CSF1R", "test": "cell-free assay", "setting": "0.3 µM", "measurement": "inhibition", "value": "98%"}
{"SMILES": "O=C(NCCCC1CCCCC1)c1ccc(CNC(=O)c2cnn(-c3ccccc3)c2C(F)(F)F)cc1", "target": "CSF1R autoinhibited", "test": "cell-free assay, competition with immobilised ligand", "setting": "0.1 µM", "measurement": "remaining binding", "value": "100%"}
{"SMILES": "CC/C(=N\\NC(=O)NCc1cccc(O)c1)c1ccc(O)c(C)c1O", "target": "CSF1R", "test": "enzyme activity, inhibitor", "setting": "0.1 µM", "measurement": "inhibition", "value": "-4.4%"}
{"SMILES": "O=C(CSc1nc2nccnc2c(=O)n1CCc1ccccc1)Nc1nccs1", "target": "CSF1R", "test": "enzyme activity, inhibitor", "setting": "10 µM", "measurement": "inhibition", "value": "13%"}
{"SMILES": "COc1cc(-c2cn(C3CCc4c(F)cccc4N(CC(F)(F)F)C3=O)nn2)ccc1-n1cnc(C)c1 (centres unmarked)", "target": "CSF1R", "test": "cell-free assay, competition with immobilised ligand", "setting": "1 µM", "measurement": "remaining binding", "value": "86%"}
{"SMILES": "COc1cc2ncnc(Nc3ccc(F)c(Cl)c3)c2cc1OCCCN1CCOCC1", "target": "CSF1R", "test": "cell-free assay", "setting": "0.5 µM", "measurement": "remaining signal", "value": "110%"}
{"SMILES": "Cc1nc(N2CC[C@@H](O)C2)ncc1-c1cc(C(F)(F)F)cc2[nH]ncc12", "target": "CSF1R", "test": "cell-free assay, competition with immobilised ligand", "setting": "1 µM", "measurement": "remaining binding", "value": "89%"}
{"SMILES": "O=S(=O)(c1cccc2cnccc12)N1CCCNCC1", "target": "CSF1R", "test": "cell-free assay", "setting": "0.5 µM", "measurement": "remaining signal", "value": "97.9%"}
{"SMILES": "Cc1c(NC(=O)c2cc(C(N)=O)nc3cc(F)ccc23)c(C(F)(F)F)nn1Cc1ccc(C#N)cc1", "target": "CSF1R", "test": "cell-free assay, competition with immobilised ligand", "setting": "1 µM", "measurement": "remaining binding", "value": "83%"}
{"SMILES": "C=CC(=O)Nc1cc(Nc2nccc(Nc3cc(Cl)c(F)cc3C(C)(C)O)n2)c(OC)cc1N1CC[C@@H](N(C)C)C1", "target": "CSF1R", "test": "enzyme activity, inhibitor", "setting": "1 µM", "measurement": "inhibition", "value": "13%"}
{"SMILES": "COc1ccc2cc(OCC3(C(=O)O)CN(C(=O)c4ccc(F)cc4)C3)ccc2c1", "target": "CSF1R", "test": "cell-free assay, competition with immobilised ligand", "setting": "1 µM", "measurement": "remaining binding", "value": "100%"}
{"SMILES": "Nc1ncnc2occ(-c3ccc(NC(=O)Nc4cc(C(F)(F)F)ccc4F)cc3)c12", "target": "CSF1R", "test": "cell-free assay", "setting": "20 µM", "measurement": "remaining signal", "value": "0%"}
{"SMILES": "CNC(=O)c1cc2c(Oc3ccc(NC(=O)C4(C(=O)Nc5ccc(F)cc5)CC4)cc3)ccnc2cc1OC", "target": "CSF1R", "test": "enzyme activity, inhibitor, radiometric", "setting": "1 µM", "measurement": "inhibition", "value": "98%"}
{"SMILES": "CN(C)c1ncnc(-c2ccc3nc(Nc4cc(CN5CCN(C(=O)CC(F)(F)F)CC5)ccn4)[nH]c3c2)c1Cl", "target": "CSF1R", "test": "cell-free assay, competition with immobilised ligand", "setting": "1 µM", "measurement": "remaining binding", "value": "100%"}
{"SMILES": "CC(C)(C)c1nc2c(s1)c1nc(N)ncc1c1ccc(NS(=O)(=O)c3c(F)cccc3F)c(F)c12", "target": "CSF1R", "test": "enzyme activity, inhibitor, radiometric", "setting": "1 µM", "measurement": "remaining activity", "value": "109%"}
{"SMILES": "CN(C)C1CCN(CC#Cc2nn(C3CCCC3)c3nc(NCc4ccccc4)ncc23)C1 (centres unmarked)", "target": "CSF1R", "test": "enzyme activity, inhibitor, FRET", "setting": "10 µM", "measurement": "inhibition", "value": "107%"}
{"SMILES": "Cc1cnc(NC2CCOCC2)nc1-n1cnc(C(=O)NC(CN)c2cc(F)cc(Cl)c2)c1 (centres unmarked)", "target": "CSF1R", "test": "enzyme activity, inhibitor, radiometric", "setting": "1 µM", "measurement": "remaining activity", "value": "103%"}
{"SMILES": "Cc1cc(NC(=O)c2cccc3cc(-c4cccc5[nH]nc(N)c45)ccc23)ccc1F", "target": "CSF1R", "test": "enzyme activity, inhibitor", "setting": "0.1 µM", "measurement": "activity vs control", "value": "7%"}
{"SMILES": "COc1cc2nccc(Oc3ccc(NC(=O)c4c5n(n(-c6ccc(F)cc6)c4=O)CCCC5)cc3)c2cc1OC", "target": "CSF1R", "test": "enzyme activity, inhibitor", "setting": "0.1 µM", "measurement": "inhibition", "value": "38%"}
{"SMILES": "CO[C@@H](C)c1c(Nc2ccc([C@@H](N(C)C(=O)C3CCS(=O)(=O)CC3)C(F)(F)F)cc2)cnc2cc(Cl)nn12", "target": "CSF1R autoinhibited", "test": "cell-free assay, competition with immobilised ligand", "setting": "1 µM", "measurement": "remaining binding", "value": "88%"}
{"SMILES": "CCCOc1ccc(OC)c(F)c1C(=O)c1ccc(C(=O)N[C@@H]2CNC[C@H]2NC(=O)c2ccc3[nH]ncc3c2)cc1", "target": "CSF1R", "test": "enzyme activity, inhibitor", "setting": "10 µM", "measurement": "remaining activity", "value": "27%"}
